Assay [1] has as its target T1, Toll-like receptor 1/2 (Homo sapiens, UniProt O60603+Q15399). Kind of assay: Agonist activity at TLR1/TLR2 in human THP-1 derived macrophages assessed as stimulation of TNF alpha release measured for 4 hrs by ELISA based assay. In kind it is cell-based. Put shortly:
(§1)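 THP-1 cells differentiated with 100 nM PMA in RPMI/10% FBS for 24 h, washed, then rested 24 h in fresh medium. Seeded at 0.5 × 10⁵ cells/well and exposed to graded compound concentrations for 4 h, with final DMSO held at 0.1%. LPS served as positive control and DMSO as negative control. Supernatant human TNF-α was read by ELISA. EC50 from duplicate means.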

In assay [2] the target is Toll-like receptor 1/2 (Mus musculus, UniProt Q9EPQ1+Q9QUN7). Put plainly: Agonist activity at TLR1/TLR2 in wild type C57BL/6J mouse macrophages assessed as stimulation of TNF alpha release measured for 4 hrs by ELISA based assay. In kind it is cell-based, Macrophage. Put shortly:
(§2)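 Thioglycolate-elicited peritoneal macrophages from wild type C57BL/6J mice, harvested by PBS lavage 4 d after i.p. 4% thioglycolate. Cultured in DMEM/10% FBS at 37 °C, 5% CO2, seeded at 1 × 10⁵ cells/well and exposed to graded compound concentrations for 4 h, with final DMSO ≤0.5% held constant. LPS served as positive control. Supernatant mouse TNF-α was read by ELISA. EC50 from duplicate means.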

Assay [3] addresses Toll-like receptor 1/2 (Mus musculus) (UniProt Q9QUN7+Q9EPQ1). Kind of assay: Agonist activity at TLR1/TLR2 in wild type C57BL/6J mouse macrophages assessed as stimulation of TNF alpha release measured for 4 hrs by ELISA based assay relative to diprovocim-1. Also noted: Activity: concentration or dose not given beside the values. Format: cell-based. Conditions: Macrophage. The method in brief:
as §2
For orientation: An ELISA detects its analyte on a solid surface through an enzyme-linked reagent.

The target of assay [4] is T1, Toll-like receptor 1/2. Put plainly: Agonist activity at TLR1/TLR2 in human THP-1 derived macrophages assessed as stimulation of TNF alpha release measured for 4 hrs by ELISA based assay relative to diprovocim-1. In kind it is cell-based. Also noted: Activity: concentration or dose not given beside the values. The method in brief: as §1

This is an account of results in ChEMBL document CHEMBL5143728, “Next-Generation Diprovocims with Potent Human and Murine TLR1/TLR2 Agonist Activity That Activate the Innate and Adaptive Immune Response” (J Med Chem, 2022).

SMILES strings stand for the structures.

Chain of Toll-like receptor 1/2 (Mus musculus, UniProt Q9EPQ1+Q9QUN7) (Q9QUN7 whole entry): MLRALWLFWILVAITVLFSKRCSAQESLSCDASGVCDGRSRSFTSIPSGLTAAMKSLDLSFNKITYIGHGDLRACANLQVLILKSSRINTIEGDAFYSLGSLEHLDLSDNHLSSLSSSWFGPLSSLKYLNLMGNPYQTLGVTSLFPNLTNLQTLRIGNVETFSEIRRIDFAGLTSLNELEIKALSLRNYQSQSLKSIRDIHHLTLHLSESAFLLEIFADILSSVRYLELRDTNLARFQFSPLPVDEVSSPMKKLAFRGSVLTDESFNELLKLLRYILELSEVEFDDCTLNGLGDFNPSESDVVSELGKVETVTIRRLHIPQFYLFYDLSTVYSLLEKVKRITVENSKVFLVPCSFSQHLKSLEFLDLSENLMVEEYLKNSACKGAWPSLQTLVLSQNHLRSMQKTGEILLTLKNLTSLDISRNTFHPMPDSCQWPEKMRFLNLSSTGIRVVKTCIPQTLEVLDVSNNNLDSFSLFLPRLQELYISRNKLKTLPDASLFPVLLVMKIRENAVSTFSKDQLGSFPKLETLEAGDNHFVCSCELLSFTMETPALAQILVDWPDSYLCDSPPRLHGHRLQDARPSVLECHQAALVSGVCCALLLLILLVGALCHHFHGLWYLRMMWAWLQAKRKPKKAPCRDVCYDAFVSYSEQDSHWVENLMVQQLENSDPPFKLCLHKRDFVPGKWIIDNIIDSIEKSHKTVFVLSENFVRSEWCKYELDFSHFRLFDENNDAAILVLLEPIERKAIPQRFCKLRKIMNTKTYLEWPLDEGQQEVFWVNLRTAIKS
Chain of Toll-like receptor 1/2 (Mus musculus, UniProt Q9EPQ1+Q9QUN7) (Q9EPQ1 whole entry): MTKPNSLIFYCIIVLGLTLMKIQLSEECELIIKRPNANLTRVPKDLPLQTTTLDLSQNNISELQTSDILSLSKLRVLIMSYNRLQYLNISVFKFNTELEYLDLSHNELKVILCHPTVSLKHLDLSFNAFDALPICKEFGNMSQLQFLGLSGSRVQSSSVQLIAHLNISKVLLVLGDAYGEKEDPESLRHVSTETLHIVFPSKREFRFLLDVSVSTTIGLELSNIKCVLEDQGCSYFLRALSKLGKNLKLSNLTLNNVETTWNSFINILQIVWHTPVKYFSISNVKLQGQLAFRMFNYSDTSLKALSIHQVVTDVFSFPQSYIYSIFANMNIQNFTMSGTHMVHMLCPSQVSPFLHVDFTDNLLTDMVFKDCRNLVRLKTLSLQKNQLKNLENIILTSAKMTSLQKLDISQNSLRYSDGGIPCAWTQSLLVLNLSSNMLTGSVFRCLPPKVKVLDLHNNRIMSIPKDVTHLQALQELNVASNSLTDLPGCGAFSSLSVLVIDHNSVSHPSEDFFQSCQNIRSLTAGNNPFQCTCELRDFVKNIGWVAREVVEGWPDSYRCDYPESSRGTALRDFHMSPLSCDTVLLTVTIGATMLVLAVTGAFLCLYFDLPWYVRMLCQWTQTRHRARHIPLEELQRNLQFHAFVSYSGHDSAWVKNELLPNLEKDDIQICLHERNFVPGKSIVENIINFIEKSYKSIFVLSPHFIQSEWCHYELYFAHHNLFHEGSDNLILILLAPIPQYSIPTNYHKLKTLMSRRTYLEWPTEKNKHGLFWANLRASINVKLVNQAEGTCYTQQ
T1 sequence (O60603 whole entry): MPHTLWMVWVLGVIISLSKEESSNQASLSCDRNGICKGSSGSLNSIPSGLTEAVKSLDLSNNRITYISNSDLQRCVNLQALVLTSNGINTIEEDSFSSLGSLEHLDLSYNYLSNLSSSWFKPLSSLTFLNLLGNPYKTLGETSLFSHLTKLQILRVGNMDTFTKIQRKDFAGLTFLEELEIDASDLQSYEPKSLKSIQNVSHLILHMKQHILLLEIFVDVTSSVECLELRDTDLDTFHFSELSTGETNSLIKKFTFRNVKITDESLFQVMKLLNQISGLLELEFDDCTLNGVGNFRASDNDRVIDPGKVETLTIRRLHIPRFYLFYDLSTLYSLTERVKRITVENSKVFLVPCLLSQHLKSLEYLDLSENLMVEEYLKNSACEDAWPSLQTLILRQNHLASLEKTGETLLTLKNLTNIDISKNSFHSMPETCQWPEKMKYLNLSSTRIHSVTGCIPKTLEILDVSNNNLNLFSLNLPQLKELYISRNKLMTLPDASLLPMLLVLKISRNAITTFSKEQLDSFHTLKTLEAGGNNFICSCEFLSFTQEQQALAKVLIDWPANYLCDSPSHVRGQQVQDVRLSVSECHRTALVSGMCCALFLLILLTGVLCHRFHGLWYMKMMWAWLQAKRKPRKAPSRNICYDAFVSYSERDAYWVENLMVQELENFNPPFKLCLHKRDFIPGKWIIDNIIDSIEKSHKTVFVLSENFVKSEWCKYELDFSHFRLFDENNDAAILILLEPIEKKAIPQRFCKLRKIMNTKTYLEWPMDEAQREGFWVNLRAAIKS
T1 sequence (Q15399 whole entry): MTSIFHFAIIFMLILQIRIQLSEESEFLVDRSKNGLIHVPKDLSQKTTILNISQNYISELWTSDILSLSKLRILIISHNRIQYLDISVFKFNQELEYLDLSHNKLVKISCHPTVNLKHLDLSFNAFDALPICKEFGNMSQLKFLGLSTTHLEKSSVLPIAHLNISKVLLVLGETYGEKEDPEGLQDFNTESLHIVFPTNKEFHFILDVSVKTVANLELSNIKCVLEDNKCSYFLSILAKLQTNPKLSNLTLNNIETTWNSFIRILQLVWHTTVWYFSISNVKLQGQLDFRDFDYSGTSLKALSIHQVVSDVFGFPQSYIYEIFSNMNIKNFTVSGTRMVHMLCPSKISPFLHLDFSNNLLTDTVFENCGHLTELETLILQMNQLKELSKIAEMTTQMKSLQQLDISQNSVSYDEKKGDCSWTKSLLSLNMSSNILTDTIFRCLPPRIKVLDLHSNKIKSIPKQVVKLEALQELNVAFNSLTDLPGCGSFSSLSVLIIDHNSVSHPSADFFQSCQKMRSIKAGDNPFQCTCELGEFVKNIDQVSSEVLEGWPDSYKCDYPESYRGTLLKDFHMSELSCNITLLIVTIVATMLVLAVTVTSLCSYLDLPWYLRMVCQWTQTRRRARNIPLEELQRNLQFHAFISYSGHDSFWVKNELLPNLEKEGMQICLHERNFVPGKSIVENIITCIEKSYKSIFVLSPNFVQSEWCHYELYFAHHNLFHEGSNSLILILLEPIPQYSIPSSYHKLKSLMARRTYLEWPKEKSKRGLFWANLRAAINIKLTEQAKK

What is called EC50 is the concentration giving half of the maximal effect. With `COC(=O)CCCCCCCCCNC(=O)[C@@H]1CN(C(=O)c2ccc(C(=O)N3C[C@@H](C(=O)N[C@H]4C[C@@H]4c4ccccc4)[C@H](C(=O)N[C@H]4C[C@@H]4c4ccccc4)C3)cc2)C[C@H]1C(=O)N[C@H]1C[C@@H]1c1ccccc1`, the concentration giving a half-maximal response (EC50) in assay [1] was 0.37 nM; in assay [2], 17 nM.
Broadly, the Emax is the greatest response seen or fitted, relative to the assay's reference. For the compound `CCCCCCNC(=O)[C@@H]1CN(C(=O)c2ccc(C(=O)N3C[C@@H](C(=O)N[C@H]4C[C@@H]4c4ccccc4)[C@H](C(=O)N[C@H]4C[C@@H]4c4ccccc4)C3)cc2)C[C@H]1C(=O)N[C@H]1C[C@@H]1c1ccccc1`, the EC50 in assay [1] worked out at 0.25 nM; in assay [2], 80 nM. Also, the Emax was 150% in assay [3] (filed as agonist) and 100% in assay [4] (filed as agonist).
In the same order, the values of `CCCCNC(=O)[C@@H]1CN(C(=O)c2ccc(C(=O)N3C[C@@H](C(=O)N[C@H]4C[C@@H]4c4ccccc4)[C@H](C(=O)N[C@H]4C[C@@H]4c4ccccc4)C3)cc2)C[C@H]1C(=O)N[C@H]1C[C@@H]1c1ccccc1` are 2 nM, 30 nM, 150% and 120%.
In the same order, the values of `CCCCCCCCCCNC(=O)[C@@H]1CN(C(=O)c2ccc(C(=O)N3C[C@@H](C(=O)N[C@H]4C[C@@H]4c4ccccc4)[C@H](C(=O)N[C@H]4C[C@@H]4c4ccccc4)C3)cc2)C[C@H]1C(=O)N[C@H]1C[C@@H]1c1ccccc1` are 0.1 nM, 650 nM, 260% and 100%.
In the case of `CC(C)(C)OC(=O)CCOCCOCCOCCNC(=O)[C@@H]1CN(C(=O)c2ccc(C(=O)N3C[C@@H](C(=O)N[C@H]4C[C@@H]4c4ccccc4)[C@H](C(=O)N[C@H]4C[C@@H]4c4ccccc4)C3)cc2)C[C@H]1C(=O)N[C@H]1C[C@@H]1c1ccccc1`, the concentration giving a half-maximal response (EC50) in assay [2] was 500 nM.
Turning to `COC(=O)CCCCCCCNC(=O)[C@@H]1CN(C(=O)c2ccc(C(=O)N3C[C@@H](C(=O)N[C@H]4C[C@@H]4c4ccccc4)[C@H](C(=O)N[C@H]4C[C@@H]4c4ccccc4)C3)cc2)C[C@H]1C(=O)N[C@H]1C[C@@H]1c1ccccc1`, the concentration for a half-maximal effect (EC50) in assay [1] is 3.8 nM; in assay [2], 240 nM.
`CCCCCCCCCCCCCCCCNC(=O)[C@@H]1CN(C(=O)c2ccc(C(=O)N3C[C@@H](C(=O)N[C@H]4C[C@@H]4c4ccccc4)[C@H](C(=O)N[C@H]4C[C@@H]4c4ccccc4)C3)cc2)C[C@H]1C(=O)N[C@H]1C[C@@H]1c1ccccc1`: the concentration for a half-maximal effect (EC50) in assay [1] worked out at 0.5 nM; in assay [2] it was 2.6 nM. Further, the maximal effect (Emax) was 75% in assay [3] (filed as agonist) and 110% in assay [4] (filed as agonist).
As to `COC(=O)CCOCCOCCOCCNC(=O)[C@@H]1CN(C(=O)c2ccc(C(=O)N3C[C@@H](C(=O)N[C@H]4C[C@@H]4c4ccccc4)[C@H](C(=O)N[C@H]4C[C@@H]4c4ccccc4)C3)cc2)C[C@H]1C(=O)N[C@H]1C[C@@H]1c1ccccc1`, the Activity in assay [4] (filed as agonist) is 110%. Further, the EC50 in assay [2] was over 500 nM.
In the case of `COC(=O)CCCCCCCCCCCNC(=O)[C@@H]1CN(C(=O)c2ccc(C(=O)N3C[C@@H](C(=O)N[C@H]4C[C@@H]4c4ccccc4)[C@H](C(=O)N[C@H]4C[C@@H]4c4ccccc4)C3)cc2)C[C@H]1C(=O)N[C@H]1C[C@@H]1c1ccccc1`, the EC50 in assay [1] is 0.2 nM. Moreover, the Activity in assay [3] (filed as agonist) and in assay [4] (filed as agonist) was 100% in each case.
For `O=C(O)[C@@H]1CN(C(=O)c2ccc(C(=O)N3C[C@@H](C(=O)N[C@H]4C[C@@H]4c4ccccc4)[C@H](C(=O)N[C@H]4C[C@@H]4c4ccccc4)C3)cc2)C[C@H]1C(=O)N[C@H]1C[C@@H]1c1ccccc1`, the EC50 is 200 nM in assay [1] and over 5000 nM in assay [2]. In addition, in assay [4] (filed as agonist), the Activity was found to be 110%.
As to `CC(C)(C)OC(=O)N[C@@H](CSCc1ccccc1)C(=O)OCCCCCCCCCCCCNC(=O)[C@@H]1CN(C(=O)c2ccc(C(=O)N3C[C@@H](C(=O)N[C@H]4C[C@@H]4c4ccccc4)[C@H](C(=O)N[C@H]4C[C@@H]4c4ccccc4)C3)cc2)C[C@H]1C(=O)N[C@H]1C[C@@H]1c1ccccc1`, the values for the Activity in assay [3] (filed as agonist) and in assay [4] (filed as agonist) were 200% and 100%, respectively.
For `O=C(NCCCCCCCCCCO)[C@@H]1CN(C(=O)c2ccc(C(=O)N3C[C@@H](C(=O)N[C@H]4C[C@@H]4c4ccccc4)[C@H](C(=O)N[C@H]4C[C@@H]4c4ccccc4)C3)cc2)C[C@H]1C(=O)N[C@H]1C[C@@H]1c1ccccc1`, the EC50 in assay [1] came out at 0.5 nM; in assay [2], 50 nM.
For the compound `O=C(O)CNC(=O)CCCCCCCCCCCNC(=O)[C@@H]1CN(C(=O)c2ccc(C(=O)N3C[C@@H](C(=O)N[C@H]4C[C@@H]4c4ccccc4)[C@H](C(=O)N[C@H]4C[C@@H]4c4ccccc4)C3)cc2)C[C@H]1C(=O)N[C@H]1C[C@@H]1c1ccccc1`, the Activity in assay [3] is 30%; in assay [4] (filed as agonist), 110%.
`CC(C)(C)Oc1ccc(C(=O)OCCCCCCCCCCCCNC(=O)[C@@H]2CN(C(=O)c3ccc(C(=O)N4C[C@@H](C(=O)N[C@H]5C[C@@H]5c5ccccc5)[C@H](C(=O)N[C@H]5C[C@@H]5c5ccccc5)C4)cc3)C[C@H]2C(=O)N[C@H]2C[C@@H]2c2ccccc2)cc1`: the Activity is 150% in assay [3] (filed as agonist) and under 50% in assay [4].
Turning to `O=C(OCCCCCCCCCCCCNC(=O)[C@@H]1CN(C(=O)c2ccc(C(=O)N3C[C@@H](C(=O)N[C@H]4C[C@@H]4c4ccccc4)[C@H](C(=O)N[C@H]4C[C@@H]4c4ccccc4)C3)cc2)C[C@H]1C(=O)N[C@H]1C[C@@H]1c1ccccc1)c1ccc(O)cc1`, the Activity was found to be 540% in assay [3] (filed as agonist) and 100% in assay [4] (filed as agonist).
Consider `O=C(O)/C=C/C(=O)NCC(=O)OCCCCCCCCCCCCNC(=O)[C@@H]1CN(C(=O)c2ccc(C(=O)N3C[C@@H](C(=O)N[C@H]4C[C@@H]4c4ccccc4)[C@H](C(=O)N[C@H]4C[C@@H]4c4ccccc4)C3)cc2)C[C@H]1C(=O)N[C@H]1C[C@@H]1c1ccccc1`, for which the Activity was found to be 60% in assay [3] (filed as agonist) and 100% in assay [4] (filed as agonist).
In the same order, the values of `O=C(O)CCCCCCCCCCCNC(=O)[C@@H]1CN(C(=O)c2ccc(C(=O)N3C[C@@H](C(=O)N[C@H]4C[C@@H]4c4ccccc4)[C@H](C(=O)N[C@H]4C[C@@H]4c4ccccc4)C3)cc2)C[C@H]1C(=O)N[C@H]1C[C@@H]1c1ccccc1` are 110% and 100%.
On the same counts, the results for `COC(=O)NCC(=O)OCCCCCCCCCCCCNC(=O)[C@@H]1CN(C(=O)c2ccc(C(=O)N3C[C@@H](C(=O)N[C@H]4C[C@@H]4c4ccccc4)[C@H](C(=O)N[C@H]4C[C@@H]4c4ccccc4)C3)cc2)C[C@H]1C(=O)N[C@H]1C[C@@H]1c1ccccc1` are 120% and 100%.
For `CC(C)(C)OC(=O)NCCOCCOCCOCCOCCC(=O)OCCCCCCCCCCCCNC(=O)[C@@H]1CN(C(=O)c2ccc(C(=O)N3C[C@@H](C(=O)N[C@H]4C[C@@H]4c4ccccc4)[C@H](C(=O)N[C@H]4C[C@@H]4c4ccccc4)C3)cc2)C[C@H]1C(=O)N[C@H]1C[C@@H]1c1ccccc1`, the Activity in assay [3] (filed as agonist) is 150%; in assay [4] (filed as agonist) it was 90%.
In the same order, the values of `CC[C@H](C)[C@H](NC(=O)OC(C)(C)C)C(=O)OCCCCCCCCCCCCNC(=O)[C@@H]1CN(C(=O)c2ccc(C(=O)N3C[C@@H](C(=O)N[C@H]4C[C@@H]4c4ccccc4)[C@H](C(=O)N[C@H]4C[C@@H]4c4ccccc4)C3)cc2)C[C@H]1C(=O)N[C@H]1C[C@@H]1c1ccccc1` are 140% and 100%.
On the same counts, the results for `O=C(NCCCCCCCCc1ccc(O)cc1)[C@@H]1CN(C(=O)c2ccc(C(=O)N3C[C@@H](C(=O)N[C@H]4C[C@@H]4c4ccccc4)[C@H](C(=O)N[C@H]4C[C@@H]4c4ccccc4)C3)cc2)C[C@H]1C(=O)N[C@H]1C[C@@H]1c1ccccc1` are 380% and 90%.
In the same order, the values of `O=C(CNC(=O)C(F)(F)F)OCCCCCCCCCCCCNC(=O)[C@@H]1CN(C(=O)c2ccc(C(=O)N3C[C@@H](C(=O)N[C@H]4C[C@@H]4c4ccccc4)[C@H](C(=O)N[C@H]4C[C@@H]4c4ccccc4)C3)cc2)C[C@H]1C(=O)N[C@H]1C[C@@H]1c1ccccc1` are 100% and 100%.
Take `N#CCC(=O)OCCCCCCCCCCCCNC(=O)[C@@H]1CN(C(=O)c2ccc(C(=O)N3C[C@@H](C(=O)N[C@H]4C[C@@H]4c4ccccc4)[C@H](C(=O)N[C@H]4C[C@@H]4c4ccccc4)C3)cc2)C[C@H]1C(=O)N[C@H]1C[C@@H]1c1ccccc1`: the Activity stood at 120% in assay [3] (filed as agonist) and 130% in assay [4] (filed as agonist).
In the same order, the values of `C#CCCCCCCCCCCCCNC(=O)[C@@H]1CN(C(=O)c2ccc(C(=O)N3C[C@@H](C(=O)N[C@H]4C[C@@H]4c4ccccc4)[C@H](C(=O)N[C@H]4C[C@@H]4c4ccccc4)C3)cc2)C[C@H]1C(=O)N[C@H]1C[C@@H]1c1ccccc1` are 180% and 120%.
Consider `C[C@H](NC(=O)OC(C)(C)C)C(=O)OCCCCCCCCCCCCNC(=O)[C@@H]1CN(C(=O)c2ccc(C(=O)N3C[C@@H](C(=O)N[C@H]4C[C@@H]4c4ccccc4)[C@H](C(=O)N[C@H]4C[C@@H]4c4ccccc4)C3)cc2)C[C@H]1C(=O)N[C@H]1C[C@@H]1c1ccccc1`, for which the Activity in assay [3] (filed as agonist) amounted to 200%; in assay [4] (filed as agonist), 80%.
As to `CC(C)(C)OC(=O)NC1(C(=O)OCCCCCCCCCCCCNC(=O)[C@@H]2CN(C(=O)c3ccc(C(=O)N4C[C@@H](C(=O)N[C@H]5C[C@@H]5c5ccccc5)[C@H](C(=O)N[C@H]5C[C@@H]5c5ccccc5)C4)cc3)C[C@H]2C(=O)N[C@H]2C[C@@H]2c2ccccc2)CC1`, the values for the Activity in assay [3] (filed as agonist) and in assay [4] (filed as agonist) were 220% and 100%, respectively.
